KCNK3 block: human KCNK3 channel inhibition, primary screen; O14649; CHO-KCNK3 thallium flux, FluxOR fluorescence; hits give low values; B-score at 10 µM; actives 0.84% (n = 340,000);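 active = B-score under library mean minus 4 SD, starting fluorescence ratio at most library mean plus 5 SD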;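 also: more negative B-score means stronger inhibition of thallium flux through KCNK3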
KCNK9 inh: inhibitors of human KCNK9 two-pore domain potassium channel; Q9NPC2; HEK293 KCNK9, FluxOR thallium flux fluorescence; hits give low values; B-score at 10 µM; actives 1.2% (n = 310,000);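 active = ratio B-score over 3 SD below the library mean, with starting fluorescence within 5 SD of its mean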;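 also: negative B-score means less thallium flux so channel inhibition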
KCNQ1 pot: potentiators or activators of human KCNQ1 potassium channel; P51787; CHO-K1 KCNQ1, thallium flux FluxOR fluorescence; hits give high values; B-score at 10 µM; actives 0.35% (n = 310,000); AID 2648;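 active = fluorescence ratio B-score, a plate-corrected score, at least three library SD, with initial intensity B-score within 5 SD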
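assay system = CHO-K1 cells stably expressing KCNQ1 | medium = assay buffer, equal DMSO in all wells | timing = 37 °C overnight plating, 90-min dark dye load, 20-min compound pretreatment | measured by = kinetic FluxOR thallium fluorescence, 10-s 1-Hz baseline, 110-s post-stimulus read | measure = fluorescence change relative to baseline, converted to B score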
KCNQ1 inh: human KCNQ1 channel inhibition; P51787; actives 1.3% (n = 310,000); B-score at 10 µM; CHO-K1 KCNQ1, FluxOR thallium flux fluorescence; hits give high values;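 active = compounds whose thallium flux B-score, printed positive for inhibition, exceeds three library SD while starting fluorescence stays within three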;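 also: channel opened by potassium depolarization with thallium stimulus after 20 min compound exposure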
hERG protect: compounds protecting human hERG from proarrhythmic drug block; Q12809; CHO-hERG, FluxOR thallium flux, dofetilide IC70 present; activation (rescue from dofetilide block), less the hit threshold, % at 10 µM; actives 0.51% (n = 310,000);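 active = activation above the mean of controls blocked by dofetilide plus 5 SD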;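 also: thallium influx through hERG after potassium depolarization seen as dye fluorescence rise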
Target sequence (Q12809 whole entry, looked up): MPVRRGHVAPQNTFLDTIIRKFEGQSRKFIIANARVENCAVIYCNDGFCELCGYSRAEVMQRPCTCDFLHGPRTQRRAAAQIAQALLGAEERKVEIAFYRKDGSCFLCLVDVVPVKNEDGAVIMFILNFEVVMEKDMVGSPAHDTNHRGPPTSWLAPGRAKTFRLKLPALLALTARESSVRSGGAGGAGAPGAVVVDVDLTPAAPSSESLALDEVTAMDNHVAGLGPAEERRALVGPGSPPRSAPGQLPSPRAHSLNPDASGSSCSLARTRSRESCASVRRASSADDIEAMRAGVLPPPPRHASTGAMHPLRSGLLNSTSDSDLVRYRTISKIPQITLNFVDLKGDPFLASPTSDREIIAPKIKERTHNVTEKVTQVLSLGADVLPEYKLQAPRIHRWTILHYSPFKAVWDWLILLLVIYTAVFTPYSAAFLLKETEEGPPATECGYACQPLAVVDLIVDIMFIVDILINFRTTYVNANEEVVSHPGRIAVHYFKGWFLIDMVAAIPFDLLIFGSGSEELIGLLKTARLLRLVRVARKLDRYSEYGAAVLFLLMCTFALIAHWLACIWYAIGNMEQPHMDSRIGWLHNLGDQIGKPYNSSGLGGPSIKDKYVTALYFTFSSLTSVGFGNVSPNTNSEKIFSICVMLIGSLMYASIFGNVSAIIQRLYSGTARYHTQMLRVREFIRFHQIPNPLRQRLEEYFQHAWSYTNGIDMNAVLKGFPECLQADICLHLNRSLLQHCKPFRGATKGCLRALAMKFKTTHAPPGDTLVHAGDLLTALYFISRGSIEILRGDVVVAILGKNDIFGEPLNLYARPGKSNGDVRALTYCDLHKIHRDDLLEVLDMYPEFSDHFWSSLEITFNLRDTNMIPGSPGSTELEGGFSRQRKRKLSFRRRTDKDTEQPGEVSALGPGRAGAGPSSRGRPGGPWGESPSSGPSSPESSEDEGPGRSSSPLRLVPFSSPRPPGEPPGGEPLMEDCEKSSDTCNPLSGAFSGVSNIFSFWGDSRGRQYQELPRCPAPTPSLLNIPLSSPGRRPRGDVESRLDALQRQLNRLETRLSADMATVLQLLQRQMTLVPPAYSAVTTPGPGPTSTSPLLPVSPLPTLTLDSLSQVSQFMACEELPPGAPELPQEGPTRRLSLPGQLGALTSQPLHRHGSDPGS
A number is an active result; 0 = inactive; - = not tested or not shown. A selection: hits, their analogues and other compounds. The true share with any hit is near 3.1%.

SMILES	KCNK3 block	KCNK9 inh	KCNQ1 pot	KCNQ1 inh	hERG protect
CC1CCCCC1Nc1nc2ccc(Cl)cc2n2cnnc12 (stereo unspecified)	0	0	0	0	0
N=c1oc2ccc(Br)cc2cc1C(=O)NCc1ccccc1	0	0	0	0	0
Cc1cc(C)c2nc(NC(=O)c3cc(C)on3)sc2c1	0	0	24	0	0
O=C(Nc1ccccc1)Nc1cccc2ccccc12	0	0	0	0	0
O=C(N/N=C/c1ccc(O)c(Br)c1)c1cc2c(ccc3ccccc32)o1	0	0	0	0	0
Cc1csc2c(N3CCN(C(=O)Nc4ccccc4)CC3)ncnc12	0	0	0	0	0
CCC(C)(C)c1ccc(OCCCC[n+]2ccc(C)cc2)c(C(C)(C)CC)c1	-	-7.73	0	7	0
CC(C)=CCC/C(C)=C/CC/C(C)=C/COc1ccc2ccc(=O)oc2c1	0	-	-	-	-
CC1=CC(=O)N(c2cccc(C(F)(F)F)c2)C1c1ccc(Cl)cc1 (stereo unspecified)	0	-7.7	0	0	0
COc1ccc(C(=O)NC(=S)NC(C)c2ccccc2)cc1 (stereo unspecified)	0	0	0	0	0
CCOC(=O)c1oc2ccc(S(=O)(=O)n3nc(-c4ccc(OC)cc4)cc3N)cc2c1C	0	0	9	0	0
Cc1nn(-c2ccccc2)c2ncc(C(=O)c3cc(Cl)ccc3O)cc12	0	0	0	0	0
COc1ccc(-c2noc3c2-c2nc(-c4ccc(Cl)cc4)sc2CC3)cc1	0	0	0	0	0
CN(CC(=O)Nc1ccc(F)cc1)C(=O)CN1C(=O)NC2(CCCC2)C1=O	0	-	-	-	-
CCOc1cccc(=O)c2c(C)n(-c3ccc(C(=O)O)cc3)c(C)c12	0	0	0	0	4.8
CCOC(=O)c1c(C(C)(C)C)oc2ccc(OCC#N)cc12	0	0	0	6	0
O=C(c1cccc(C(F)(F)F)c1)C1CCCN(C(=O)c2cc(C3CC3)[nH]n2)C1 (stereo unspecified)	0	0	0	0	0
CCc1ccccc1Nc1nc(N)nc(COC(=O)CCC(=O)c2ccc(F)cc2)n1	0	-	-	-	-
CCCCCCOc1ccc(NC(=O)CC2C(=O)N(CC)C(=S)N2Cc2ccco2)cc1 (stereo unspecified)	0	0	0	9	0
CCCCCc1ccc(C(=O)CCCC)c(=S)[nH]1	0	0	17	0	35.1
Cc1ccc(NC(=O)Nc2cc(C(F)(F)F)c[nH]c2=O)cc1	0	0	0	0	0
Cc1sc(-n2c(C)cc(/C=C3\SC(=S)NC3=O)c2C)c(C#N)c1C	0	0	9	0	0
Cc1ccc(O)c(-c2cc(-c3ccccc3C)[nH]n2)c1	0	-7.4	0	0	0
COc1ccccc1NC(=O)COC(=O)Cn1cnc2c1c(=O)n(C)c(=O)n2C	0	-	-	-	-
Cc1ccc(C(C)C)cc1NC(=O)Nc1ccc([N+](=O)[O-])cc1	0	0	0	7	0
SMILES	KCNK3 block	KCNK9 inh	KCNQ1 pot	KCNQ1 inh	hERG protect
CCOC(=O)c1cn2nc(Oc3cccc(C(F)(F)F)c3)ccc2n1	0	0	0	0	0
C1CCC(C(CC2CCCCN2)C2CCCCC2)CC1 (stereo unspecified)	0	0	0	7	0
COc1ccc(C2C(Oc3ccccc3)C(=O)N2c2ccc(C)c(C)c2)cc1OC (stereo unspecified)	0	-6.88	0	0	0
Cc1ccc(NC(=O)CN2C(=O)S/C(=C\c3ccc(-c4cccc(C(=O)O)c4C)o3)C2=O)cc1	-	0	0	0	15
Brc1cc(Cc2nnc(-c3ccccc3)o2)c(Br)s1	0	0	0	0	0
CC(C)(C)NC(=O)COc1ccc(-c2ccccc2)cc1	0	-7.7	0	0	0
c1ccc(-c2csc3ncnc(N4CCOCC4)c23)cc1	0	0	0	0	0
Cc1oc(C)c2c(=O)ccc3c(c12)OC(N)=C(C#N)C3c1ccccc1Cl (stereo unspecified)	0	0	0	6	0
O=C(COC(=O)CNC(=O)c1ccc(-c2ccccc2)cc1)NCc1ccco1	0	0	0	0	0
CCCc1cc(=O)oc2cc(C)cc(OC(C)C(=O)NCC(O)c3ccccc3)c12 (stereo unspecified)	0	0	0	0	0
N#Cc1cn(CCOc2ccccc2F)c2ccccc12	0	-7.5	0	0	0
CCOC(=O)c1c(CN(C)C)n(-c2ccc(C)cc2)c2cc(Br)c(O)cc12	0	0	0	0	0
COc1cccc(C(c2cccc(OC)c2)c2ccccc2C(=O)O)c1	0	-	-	-	-
COc1ccc(-c2nn(-c3ccccc3)cc2C(=O)NC(=S)NNC(=O)c2ccncc2)cc1	0	0	0	0	16.7
COc1ccccc1N1CCN(C(=O)C(C)NC(=O)c2cccc([N+](=O)[O-])c2)CC1 (stereo unspecified)	0	0	0	0	0
COCC(C)NC(=O)c1cc2c(ccc3ccccc32)oc1=O (stereo unspecified)	0	0	0	0	0
CC1CCN(c2ccccc2NC(=S)NC(=O)c2cccs2)CC1	0	0	14	0	0
CCC(C)NC(=O)COc1ccccc1[N+](=O)[O-] (stereo unspecified)	0	0	0	0	0
Cc1cc(/C=C2\C(=N)N3N=C(C(C)C)SC3=NC2=O)c(C)n1Cc1ccccc1	0	0	20	0	0
CC(C)(C)C(=O)NC1CC2CCCC(C1)N2C(=O)Nc1ccccc1 (stereo unspecified)	0	0	0	0	0
Cc1cc(O)c(C(C)C)cc1NC(=O)Nc1ccc([N+](=O)[O-])cc1	-10	-	-	-	-
CCC(C)Sc1cccc(-c2nc3cc(C)ccn3c2NCc2ccccc2)c1 (stereo unspecified)	0	0	0	8	0
COc1ccc(C(=O)Nn2cnc3scc(-c4cccs4)c3c2=O)c(O)c1	-11	0	0	0	0
Cc1ccsc1C(=O)NCc1ccc(F)cc1	0	0	0	0	0
O=C(NCC1CC1)c1onc(CSc2ccc(F)c(F)c2)c1C(=O)NCC1CC1	0	0	0	0	0
SMILES	KCNK3 block	KCNK9 inh	KCNQ1 pot	KCNQ1 inh	hERG protect
Nc1ccc(NC(=O)CCN2CCOCC2)cc1	0	0	0	0	0
NC(=O)CC(NC(=O)c1ccccc1)c1ccc(NCCN2CCCCC2)c([N+](=O)[O-])c1 (stereo unspecified)	0	0	0	0	0
CCOc1ccc(-c2nc(C#N)c(N3CCN(C)CC3)o2)cc1	0	0	0	0	0
CNCc1ccccc1Sc1cccc2ccccc12	0	0	8	0	0
COc1ccc(/C(C)=N/NC(=O)c2ccccc2OCc2ccccc2)c(OC)c1	0	0	0	0	0
CCc1noc(C)c1C(=O)OC(C)C(=O)Nc1cc([N+](=O)[O-])ccc1OC (stereo unspecified)	0	0	0	0	0
O=C1CC(c2ccccc2)(c2ccccc2)c2ccccc21	0	-	-	-	-

Screens (PubChem)
